Measured values reported in ChEMBL document CHEMBL1649477, “Trypanothione reductase high-throughput screening campaign identifies novel classes of inhibitors with antiparasitic activity” (Antimicrob Agents Chemother, 2009).
Values joined by “and” are separate entries in the source; they are usually repeats but may differ in a detail not shown here. Equal values may be shown once.

Legend:
[1] = test system: Liver microsomes; experiment: Intrinsic clearance in human liver microsomes assessed per mg of protein by liquid chromatography-mass spectrometry; format: ADME, Microsome
Method in brief: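 Compound is incubated with human liver microsomes and NADPH, and parent loss is followed by LC-MS. Concentration versus time is fitted to exponential decay to give the first-order depletion rate constant. In vitro CLint and predicted hepatic extraction ratio are calculated from that constant.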

[2] = Solubility of the compound at pH 2; format: physicochemical; settings: buffer
[3] = Distribution coefficient, log D of the compound at pH 7.4; format: physicochemical; settings: octanol/water
[4] = Solubility of the compound at pH 6.5; format: physicochemical; settings: buffer
[5] = Dissociation constant, pKa of the compound; format: physicochemical
[6] = Cytotoxicity against rat L6 cells; format: cell-based
[7] = target: T1, Trypanothione reductase (Trypanosoma cruzi, UniProt P28593); experiment: Inhibition of Trypanosoma cruzi X10/1 trypanothione reductase assessed as inhibition of thionitrobenzoate formation by microplate reader analysis
Method in brief: (§1)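 Recombinant T. cruzi TR (Silvio X10/1) coupled to DTNB-driven trypanothione regeneration. Enzyme (20 mU/ml), 12 μM T[S]2 and 200 μM DTNB in pH 7.5 HEPES/EDTA/BSA/Tween 20 buffer are preincubated ≥15 min at room temperature with compound. The reaction is started with 300 μM NADPH. Final conditions are 6 μM T[S]2, 100 μM DTNB and 150 μM NADPH. TNB absorbance at 410 nm is read for 12.5 min. Titrations are run in triplicate.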

[8] = test system: Leishmania donovani; experiment: Antiprotozoal activity against Leishmania donovani MHOM/ET/67/L82 amastigotes; format: functional, organism-based
[9] = test system: Plasmodium falciparum; experiment: Antiplasmodial activity against Plasmodium falciparum 3D7 erythrocytic stage; format: functional, organism-based
[10] = test system: Trypanosoma brucei rhodesiense; experiment: Antitrypanosomal activity against Trypanosoma brucei rhodesiense STIB900 bloodstream forms; format: functional, organism-based
[11] = test system: Trypanosoma cruzi; experiment: Antiprotozoal activity against Trypanosoma cruzi Tulahuen C2C4 amastigotes; format: functional, organism-based
[12] = target: T1, Trypanothione reductase; experiment: Inhibition of Trypanosoma cruzi trypanothione reductase assessed as inhibition of thionitrobenzoate formation by microplate reader analysis; method in brief: as §1
[13] = target: Glutathione reductase (Homo sapiens); experiment: Inhibition of human glutathione reductase
[14] = Cytotoxicity against human HT-29 cells; format: cell-based

T1 sequence (P28593 whole entry): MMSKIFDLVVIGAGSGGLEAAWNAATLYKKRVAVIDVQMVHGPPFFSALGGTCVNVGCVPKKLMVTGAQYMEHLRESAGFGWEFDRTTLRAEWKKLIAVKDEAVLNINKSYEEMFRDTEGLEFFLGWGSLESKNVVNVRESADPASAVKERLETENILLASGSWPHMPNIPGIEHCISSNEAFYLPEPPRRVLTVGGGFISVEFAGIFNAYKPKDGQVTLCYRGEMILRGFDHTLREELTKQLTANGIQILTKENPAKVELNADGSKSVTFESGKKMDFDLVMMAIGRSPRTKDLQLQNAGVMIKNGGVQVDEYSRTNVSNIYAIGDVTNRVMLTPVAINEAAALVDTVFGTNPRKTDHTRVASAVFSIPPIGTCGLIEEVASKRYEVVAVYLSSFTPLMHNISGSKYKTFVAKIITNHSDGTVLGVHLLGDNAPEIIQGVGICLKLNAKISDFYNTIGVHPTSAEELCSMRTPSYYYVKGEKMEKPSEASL

| SMILES | CC50 [6] [µM] | IC50 [7] [µM] | IC50 [8] [µM] | IC50 [9] [µM] | IC50 [10] [µM] | IC50 [11] [µM] | other results |
| --- | --- | --- | --- | --- | --- | --- | --- |
| CCc1ccc2c(C)nc(NC3=NC(C)(C)C=C(C)N3)nc2c1 |  |  |  |  |  |  | CL [1]: 90 µL/min/mg; solubility [2]: > 100 µM; logD [3]: 0.7; solubility [4]: > 100 µM; pKa [5]: 2.4 |
| CN1C2CCC1CC(=NOC(c1ccccc1)c1ccc(Cl)cc1)C2 (configuration not stated) | 35 | 33 | > 30 | 8 | 3 | 0.1 | CL [1]: 31 µL/min/mg; solubility [2]: > 100 µM; logD [3]: 2.9; solubility [4]: > 100 µM; pKa [5]: 8.34 |
| CSc1nncc(-c2ccccc2)n1 |  | > 100 |  |  |  |  |  |
| S=C(Nc1ccccc1)NC1CCN(Cc2ccccc2)CC1 |  |  |  |  |  |  | IC50 [12]: 33 µM |
| S=C(Nc1cccnc1)NC1CCN(Cc2ccccc2)CC1 | 90 | 2 | > 30 | 8.6 | 15 | > 30 | IC50 [12]: 1 µM and 3 µM |
| CN1/C(=C/C=C2\C=Nc3ccccc32)C=Cc2ccccc21 | 14 | 23 | 3 | 0.2 | 0.1 | 6 |  |
| CCCNC(=S)NC1CCN(Cc2ccccc2)CC1 |  |  |  |  |  |  | IC50 [12]: > 100 µM |
| O=C(Nc1cccnc1)NC1CCN(Cc2ccccc2)CC1 |  |  |  |  |  |  | IC50 [12]: > 100 µM |
| CCN1CCC(NC(=S)Nc2cccnc2)CC1 |  |  |  |  |  |  | IC50 [12]: > 100 µM |
| CSc1nncc(-c2cnc(SC)c3c2CCCC3)n1 |  | > 100 |  |  |  |  |  |
| CCc1ccc2c(C)nc(NC3=NC(C)(C)CC(C)=N3)nc2c1 |  | 32 |  |  |  |  | CL [1]: 90 µL/min/mg; solubility [2]: > 100 µM; logD [3]: 3.6; solubility [4]: > 100 µM; pKa [5]: 2 |
| CCOc1ccc2c(C)nc(NC3=NC(C)(C)CC(C)=N3)nc2c1 |  | 28 |  |  |  |  |  |
| Cc1cc(C)c2nc(Nc3nc(C)c(C)c(O)n3)nc(C)c2c1 |  | > 100 |  |  |  |  |  |
| Cc1cc(C)c2c(C)nc(Nc3nc(C)cc(C)n3)nc2c1 | 11 | > 100 | 32 | 4 | 27 | 8 |  |
| Cc1ccc2nc(Nc3nc(C)cc(C)n3)nc(C)c2c1 |  | > 100 |  |  |  |  |  |
| Cc1cc(C)c2nc(NC(=N)N)nc(C)c2c1 |  | > 100 |  |  |  |  |  |
| N=c1n(CCOc2ccccc2)c2ccccc2n1CCN1CCCCC1 |  | 9 | > 30 | 2 | 0.6 | 19 | IC50 [13]: > 100 µM; CC50 [14]: 42 µM |
| CC1=CC(C)(C)N=C(Nc2nc(C)c3cc(C)cc(C)c3n2)N1 | 10 | 17 | 14 | 2 | 1 | 6 |  |
| COc1nncc(-c2cnnc(SC)n2)n1 | 30 | 27 | 8 | 0.2 | 5 | 15 |  |
| Cc1nc(NC(=N)N)nc2ccccc12 | > 64 | > 100 | > 64 | 42 | 39 | 38 |  |
| Nc1nc(N)nc(Nc2ccc([As]3SCC(CO)S3)cc2)n1 (configuration not stated) [MELARSOPROL] |  |  |  |  | 0.017 |  |  |
